Key:
Assay type in all cases: functional
SF-268 = experiment: Anticancer activity against Homo sapiens (human) SF268 cells by SRB assay
In short: (§1)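 Five-dose NCI 60-cell-line panel testing at tenfold dilutions from 10−4 to 10−8 M, with growth read by sulforhodamine B protein staining. For each cell line: GI50 is the molar concentration giving half growth inhibition; TGI is total growth inhibition (cytostatic); LC50 is the molar concentration killing 50% of the initial cells (cytotoxic).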

Hs-578T = experiment: Anticancer activity against Homo sapiens (human) Hs 578T cells by SRB assay
In short: (§2)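 NCI 60-line panel, five tenfold dilutions from 10−4 to 10−8 M, growth read by sulforhodamine B staining against untreated controls. From the dose–response per line: GI50 (molar concentration giving half growth inhibition), TGI (molar concentration giving total growth inhibition, cytostatic) and LC50 (molar concentration killing 50% of initial cells, cytotoxic).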

UACC-257 = experiment: Anticancer activity against Homo sapiens (human) UACC257 cells by SRB assay
In short: (§3)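 NCI five-dose follow-up on the 60-line human tumour panel at tenfold dilutions from 10−4 to 10−8 M, with growth read by sulforhodamine B protein assay against untreated controls. For each cell line, GI50 (half growth inhibition), TGI (total growth inhibition) and LC50 (50% death of initial cells) are calculated as molar concentrations.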

T47D = experiment: Anticancer activity against Homo sapiens (human) T47D cells by SRB assay; in short: as §3
MDA-MB-435 = experiment: Anticancer activity against Homo sapiens (human) MDA-MB-435 cells by SRB assay; in short: as §1
IGROV-1 = experiment: Anticancer activity against Homo sapiens (human) IGROV1 cells by SRB assay; in short: as §2
SK-MEL-28 = experiment: Anticancer activity against Homo sapiens (human) SK-MEL-28 cells by SRB assay; in short: as §1
M14 = experiment: Anticancer activity against Homo sapiens (human) M14 cells by SRB assay; in short: as §2
SNB-19 = experiment: Anticancer activity against Homo sapiens (human) SNB19 cells by SRB assay; in short: as §1
COLO 205 = experiment: Anticancer activity against Homo sapiens (human) COLO205 cells by SRB assay; in short: as §2
ACHN = experiment: Anticancer activity against Homo sapiens (human) ACHN cells by SRB assay; in short: as §2
RXF 393 = experiment: Anticancer activity against Homo sapiens (human) RXF393 cells by SRB assay; in short: as §1
[1] = Anticancer activity against Homo sapiens (human) RPMI8266 cells by SRB assay; in short: as §1
SF-539 = experiment: Anticancer activity against Homo sapiens (human) SF539 cells by SRB assay; in short: as §1
TK-10 = experiment: Anticancer activity against Homo sapiens (human) TK10 cells by SRB assay; in short: as §3
786-0 = experiment: Anticancer activity against Homo sapiens (human) 786-0 cells by SRB assay; in short: as §2
HCT-116 [2] = experiment: Anticancer activity against Homo sapiens (human) HCT116 cells by SRB assay; in short: as §2
SN12C = experiment: Anticancer activity against Homo sapiens (human) SN12C cells by SRB assay; in short: as §1
SK-MEL-2 = experiment: Anticancer activity against Homo sapiens (human) SK-MEL-2 cells by SRB assay; in short: as §1
PC-3 = experiment: Anticancer activity against Homo sapiens (human) PC3 cells by SRB assay; in short: as §1
HCT-15 = experiment: Anticancer activity against Homo sapiens (human) HCT15 cells by SRB assay; in short: as §2
Malme-3M = experiment: Anticancer activity against Homo sapiens (human) MALME-3M cells by SRB assay; in short: as §2
SF-295 = experiment: Anticancer activity against Homo sapiens (human) SF295 cells by SRB assay; in short: as §1
NCI-H23 = experiment: Anticancer activity against Homo sapiens (human) NCI-H23 cells by SRB assay; in short: as §1
CCRF-CEM [3] = experiment: Anticancer activity against Homo sapiens (human) CCRF-CEM cells by SRB assay; in short: as §2
KM12 = experiment: Anticancer activity against Homo sapiens (human) KM12 cells by SRB assay; in short: as §2
OVCAR-4 = experiment: Anticancer activity against Homo sapiens (human) OVCAR4 cells by SRB assay; in short: as §1
EKVX = experiment: Anticancer activity against Homo sapiens (human) EKVX cells by SRB assay; in short: as §2
OVCAR-5 = experiment: Anticancer activity against Homo sapiens (human) OVCAR5 cells by SRB assay; in short: as §1
U-251 = experiment: Anticancer activity against Homo sapiens (human) U251 cells by SRB assay; in short: as §3
SR [4] = experiment: Anticancer activity against Homo sapiens (human) SR cells by SRB assay; in short: as §3
HT-29 = experiment: Anticancer activity against Homo sapiens (human) HT-29 cells by SRB assay; in short: as §2
HOP-92 = experiment: Anticancer activity against Homo sapiens (human) HOP92 cells by SRB assay; in short: as §2
DU-145 = experiment: Anticancer activity against Homo sapiens (human) DU145 cells by SRB assay; in short: as §2
HOP-62 = experiment: Anticancer activity against Homo sapiens (human) HOP62 cells by SRB assay; in short: as §2
SW-620 [5] = experiment: Anticancer activity against Homo sapiens (human) SW620 cells by SRB assay; in short: as §3
BT-549 = experiment: Anticancer activity against Homo sapiens (human) BT549 cells by SRB assay; in short: as §2
UACC-62 = experiment: Anticancer activity against Homo sapiens (human) UACC62 cells by SRB assay; in short: as §3
MCF7 = experiment: Anticancer activity against Homo sapiens (human) MCF7 cells by SRB assay; in short: as §2
A498 = experiment: Anticancer activity against Homo sapiens (human) A498 cells by SRB assay; in short: as §2
NCI-H460 = experiment: Anticancer activity against Homo sapiens (human) NCI-H460 cells by SRB assay; in short: as §1
UO-31 = experiment: Anticancer activity against Homo sapiens (human) UO31 cells by SRB assay; in short: as §3
SK-MEL-5 = experiment: Anticancer activity against Homo sapiens (human) SK-MEL-5 cells by SRB assay; in short: as §1
OVCAR-3 = experiment: Anticancer activity against Homo sapiens (human) OVCAR3 cells by SRB assay; in short: as §1
OVCAR-8 = experiment: Anticancer activity against Homo sapiens (human) OVCAR8 cells by SRB assay; in short: as §1
A549 = experiment: Anticancer activity against Homo sapiens (human) A549/ATCC cells by SRB assay; in short: as §2
SNB-75 = experiment: Anticancer activity against Homo sapiens (human) SNB75 cells by SRB assay; in short: as §1
NCI-H522 [6] = experiment: Anticancer activity against Homo sapiens (human) NCI-H522 cells by SRB assay; in short: as §1
K562 [7] = experiment: Anticancer activity against Homo sapiens (human) K562 cells by SRB assay; in short: as §2
CAKI-1 [8] = experiment: Anticancer activity against Homo sapiens (human) CAKI-1 cells by SRB assay; in short: as §2
[9] = Anticancer activity against Homo sapiens (human) NCI-322M cells by SRB assay; in short: as §1
SK-OV-3 = experiment: Anticancer activity against Homo sapiens (human) SKOV3 cells by SRB assay; in short: as §1
NCI/ADR-RES = experiment: Anticancer activity against Homo sapiens (human) NCI/ADR-RES cells by SRB assay; in short: as §1
CAKI-1 [10] = experiment: Anticancer activity against Homo sapiens (human) CAKI-1 cells assessed as cell growth at 10 uM by SRB assay; settings: read-out: Activity
In short: (§4)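 NCI 60-cell human tumour panel (nine cancer types) screened at one concentration, 10−5 M. Cell growth estimated by sulforhodamine B protein staining and reported as percent growth of treated cells relative to untreated controls.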

LOX IMVI = experiment: Anticancer activity against Homo sapiens (human) LOXIMVI cells assessed as cell growth at 10 uM by SRB assay; settings: read-out: Activity; in short: as §4
SR [11] = experiment: Anticancer activity against Homo sapiens (human) SR cells assessed as cell growth at 10 uM by SRB assay; settings: read-out: Activity
In short: (§5)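 NCI 60-cell human tumour panel (leukemia, melanoma, lung, colon, CNS, breast, ovarian, prostate, renal lines) given a single 10−5 M dose. Growth is expressed as percent growth of treated cells relative to untreated controls, with cell growth/viability estimated by sulforhodamine B protein staining.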

HCT-116 [12] = experiment: Anticancer activity against Homo sapiens (human) HCT116 cells assessed as cell growth at 10 uM by SRB assay; settings: read-out: Activity; in short: as §4
NCI-H522 [13] = experiment: Anticancer activity against Homo sapiens (human) NCI-H522 cells assessed as cell growth at 10 uM by SRB assay; settings: read-out: Activity
In short: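 Single-dose screen in the NCI 60-human-tumour-cell-line panel (nine cancer types) at 10−5 M. Cell growth was estimated by sulforhodamine B protein staining and reported as percent growth of treated cells relative to untreated controls.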

K562 [14] = experiment: Anticancer activity against Homo sapiens (human) K562 cells assessed as cell growth at 10 uM by SRB assay; settings: read-out: Activity; in short: as §4
CCRF-CEM [15] = experiment: Anticancer activity against Homo sapiens (human) CCRF-CEM cells assessed as cell growth at 10 uM by SRB assay; settings: read-out: Activity; in short: as §4
SW-620 [16] = experiment: Anticancer activity against Homo sapiens (human) SW620 cells assessed as cell growth at 10 uM by SRB assay; settings: read-out: Activity; in short: as §5

## Nc1nc2[nH]cnc2c(=S)[nH]1 [THIOGUANINE]
SF-268
  GI50: 1.26 µM
Hs-578T
  GI50: 6.31 µM
UACC-257
  GI50: 6.31 µM
T47D
  GI50: 10 µM
MDA-MB-435
  GI50: 0.501 µM
IGROV-1
  GI50: 6.31 µM
SK-MEL-28
  GI50: 6.31 µM
M14
  GI50: 0.631 µM
SNB-19
  GI50: 79.4 µM
COLO 205
  GI50: 2.51 µM
ACHN
  GI50: 3.98 µM
RXF 393
  GI50: 0.501 µM
[1]
  GI50: 1.26 µM
SF-539
  GI50: 0.631 µM
TK-10
  GI50: 0.501 µM
786-0
  GI50: 1.58 µM
HCT-116 [2]
  GI50: 0.631 µM
SN12C
  GI50: 7.94 µM
SK-MEL-2
  GI50: 1.58 µM
PC-3
  GI50: 3.16 µM
HCT-15
  GI50: 2.51 µM
Malme-3M
  GI50: 3.16 µM
SF-295
  GI50: 1.26 µM
NCI-H23
  GI50: 3.16 µM
CCRF-CEM [3]
  GI50: 0.316 µM
KM12
  GI50: 3.16 µM
OVCAR-4
  GI50: 5.01 µM
EKVX
  GI50: 3.98 µM
OVCAR-5
  GI50: 0.501 µM
U-251
  GI50: 10 µM
SR [4]
  GI50: 0.631 µM
HT-29
  GI50: 1.26 µM
HOP-92
  GI50: 1.58 µM
DU-145
  GI50: 0.501 µM
HOP-62
  GI50: 0.794 µM
SW-620 [5]
  GI50: 3.98 µM
BT-549
  GI50: 1.26 µM
UACC-62
  GI50: 0.398 µM
MCF7
  GI50: 0.501 µM
A498
  GI50: 25.1 µM
NCI-H460
  GI50: 1 µM
UO-31
  GI50: 0.794 µM
SK-MEL-5
  GI50: 2.51 µM
OVCAR-3
  GI50: 1.58 µM
OVCAR-8
  GI50: 0.398 µM
A549
  GI50: 5.01 µM
SNB-75
  GI50: 1 µM
NCI-H522 [6]
  GI50: 2 µM
K562 [7]
  GI50: 100 µM
CAKI-1 [8]
  GI50: 0.316 µM
[9]
  GI50: 25.1 µM
SK-OV-3
  GI50: 0.501 µM
NCI/ADR-RES
  GI50: 0.398 µM

## O=c1[nH]c(-c2ccccc2)nc2c1sc(=O)n2-c1ccccc1
CAKI-1 [10]
  growth at 10 µM: 26.8%

## O=c1sc2c(Cl)nc(-c3ccc(Cl)cc3)nc2n1-c1ccccc1
LOX IMVI
  growth at 10 µM: 24.4%
SR [11]
  growth at 10 µM: 21.5%
HCT-116 [12]
  growth at 10 µM: 29.3%
NCI-H522 [13]
  growth at 10 µM: 5.19%
K562 [14]
  growth at 10 µM: 34.6%
CCRF-CEM [15]
  growth at 10 µM: 33.6%
SW-620 [16]
  growth at 10 µM: 47.6%

## O=c1sc2c(Cl)nc(-c3ccc(F)cc3)nc2n1-c1ccccc1
SR [11]
  growth at 10 µM: 28.6%
HCT-116 [12]
  growth at 10 µM: 40.5%
K562 [14]
  growth at 10 µM: 35.8%
CAKI-1 [10]
  growth at 10 µM: 41.8%

From ChEMBL document CHEMBL3045605, “Synthesis and anticancer evaluation of novel 3,5-diaryl-thiazolo[4,5-d]pyrimidin-2-one derivatives” (2013)
